Experimental findings from the RNAGym collection of RNA variant scans (doi:10.1038/s41586-018-0170-7) are described below.

The chains are these.
B1: tRNA (parent)
chain: GUUCCGUUGGCGUAAUGGUAACGCGUCUCCCUCCUAAGGAGAAGACUGCGGGUUCGAGUCCCGUACGGAACG

Variants of B1 are the subject of this series. The experiment in a line: yeast fitness, log relative to wild type (ln ratio); higher = fitter; tRNA-Arg(CCU), competitive growth, 37 C, 1 M NaCl. In a few lines: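 BY4742 cells without the chromosomal tRNA-Arg(CCU) gene carried a combinatorial variant library on a HIS3 centromeric plasmid, from two independent transformations. After 4 generations in SC-HIS at 30 °C, pools spent ~6.5 generations (~26.5 h) in SC-HIS 1M NaCl at 37 °C, giving three outputs per input, and 125 bp paired-end Illumina reads counted the variants. Fitness is the natural log of each genotype's generations over the wild type's, with generations taken as OD-scaled log2 output/input frequency weighted by inverse variance across replicates.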
Consider G1A U2C G6U A43C C46U C66A A70G C71U, for which the “yeast fitness (ln)” value was -0.0283.
G1A U2C G6A C27U A43C C46U C66U A70G: the “yeast fitness (ln)” value is -0.155.
With G1A U2C G6A C27U A43C C46U C66U A70U the figure was -0.0654.
As for G1A U2C G6U A43C A69G A70G C71U, the figure is -0.268.
As for G1A U2C C27U A69G A70G C71U, the figure is -0.0512; as for G1A U2C G6U A43C C46U A70G C71U, -0.359.
Consider G1A U2C G6A C27U A43C C46U, for which the “yeast fitness (ln)” value is -0.0401.
As for G1A U2C C27U A43C A69G A70U, the figure is -0.307; as for G1A U2C C27U A43C A69G A70G, -0.275; as for G1A U2C G6A A70U, -0.0459.
With G1A U2C G6A A70G the figure was -0.0946.
As for G1A U2C C66U A69G A70G C71U, the figure is -0.055; as for G1A U2C G6A A69G A70U C71U, -0.281; as for G1A U2C C27U A43C C46U C66U A69G A70U C71U, -0.464.
Regarding G1A U2C C27U A43C C46U C66A C71U, the “yeast fitness (ln)” value was -0.24.
As for G1A U2C A69G A70G, the figure is -0.0537.
As for G1A U2C A69G A70U, the figure is -0.00637; as for G1A U2C C27U A43C C46U C66U A70G C71U, -0.4.
Turning to G1A U2C G6U A69G A70U C71U, the “yeast fitness (ln)” value is -0.277.
Consider G1A U2C G6U A43C C66U A70U, for which the “yeast fitness (ln)” value was -0.295.
With G1A U2C G6A A43C C46U C66U A69G A70G C71U the figure was -0.0138; with G1A U2C G6A A43C C66U A69G A70U, -0.275; with G1A U2C G6A A43C C66U A69G A70G, -0.309.
As for G1A U2C G6A A43C C46U A70G C71U, the figure is -0.354.
With G1A U2C G6A C46U C66U A70U C71U the figure was -0.0901.
On to G1A U2C C46U A70G, for which the “yeast fitness (ln)” value is -0.014.
Turning to G1A U2C C46U A70U, the “yeast fitness (ln)” value was -0.0782.
With G1A U2C G6U A43C the figure was -0.116.
With G1A U2C G6A C27U A43C C46U C66U A69G A70U the figure was -0.416; with G1A U2C G6A C27U A43C C46U C66U A69G A70G, -0.0972.
As for G1A U2C A70G, the figure is -0.0111; as for G1A U2C A70U, -0.096.
With G1A U2C G6A C27U A70U, the “yeast fitness (ln)” value is -0.0756.
As for G1A U2C G6A C27U A43C A70U C71U, the figure is -0.186; as for G1A U2C C66U A69G A70U, -0.245.
With G1A U2C G6U C27U A43C C46U C66U A70G C71U the figure was -0.0871.
With G1A U2C G6U C27U A43C A70U the figure was -0.14.
In the case of G1A U2C G6A C46U A70G C71U, the “yeast fitness (ln)” value is -0.00868.
Regarding G1A U2C G6U C27U, the “yeast fitness (ln)” value was -0.0816.
As for G1A U2C C27U A43C A69G A70G C71U, the figure is -0.0597; as for G1A U2C C27U A70G C71U, -0.0348; as for G1A U2C G6A C27U C46U C66U A70G, -0.0633.
In the case of G1A U2C G6A C27U C46U C66U A70U, the “yeast fitness (ln)” value is -0.0971.
As for G1A U2C C27U C46U C66U A69G A70G C71U, the figure is -0.174.
On to G1A U2C G6A C66U A70G C71U, for which the “yeast fitness (ln)” value was -0.0113.
G1A U2C C27U C46U A70U C71U: the “yeast fitness (ln)” value is -0.155.
With G1A U2C G6U C27U A43C A70G C71U the figure was -0.22; with G1A U2C C27U A43C C46U C66U A69G A70G C71U, -0.2; with G1A U2C C27U A43C C46U A70U, -0.072.
With G1A U2C C27U A43C C46U A70G the figure was -0.0342; with G1A U2C C27U, -0.0512; with G1A U2C C27U A43C C71U, -0.0487.
For the variant G1A U2C C27U A43C C46U C66U, the “yeast fitness (ln)” value was -0.161.
With G1A U2C G6A C27U C46U C66U A70G C71U the figure was -0.00474; with G1A U2C G6A C27U A43C C46U A69G A70U C71U, -0.408; with G1A U2C C27U C46U C66A A70U, 0.02.
Take G1A U2C G6U C27U A43C C46U C66U A69G A70U: the “yeast fitness (ln)” value is -0.472.
With G1A U2C G6U C27U A43C C46U C66U A69G A70G the figure was -0.279; with G1A U2C G6U C27U A43C C46U A70G C71U, -0.198.
With G1A U2C G6U C27U A43C C46U A69G A70G C71U the figure was -0.267.
As for G1A U2C C27U A43C C46U, the figure is -0.0167; as for G1A U2C C66U A70U C71U, -0.106; as for G1A U2C G6U A70U C71U, -0.158.
Regarding G1A U2C C27U C46U A69G C71U, the “yeast fitness (ln)” value was -0.192.
Regarding G1A U2C G6U A43C C46U A70U C71U, the “yeast fitness (ln)” value was -0.144.
With G1A U2C C46U A69G A70U C71U the figure was -0.257; with G1A U2C C27U A43C A69G C71U, -0.173; with G1A U2C G6A C46U A69G A70U C71U, -0.0787.
For G1A U2C G6A C27U A70U C71U, the “yeast fitness (ln)” value is -0.109.
As for G1A U2C C27U A43C C46U C66U A70U C71U, the figure is -0.297; as for G1A U2C C27U A43C C46U C66A A70G C71U, -0.16.
With G1A U2C C27U A43C C46U C71U the figure was -0.178; with G1A U2C G6U, -0.00557.
With G1A U2C G6A the figure was 0.00615; with G1A U2C G6U A43C A70U, -0.153.
For the variant G1A U2C A43C C66U A70U C71U, the “yeast fitness (ln)” value was -0.281.
As for G1A U2C G6U A43C C46U A70U, the figure is -0.0463.
As for G1A U2C C46U C71U, the figure is -0.0165; as for G1A U2C A69G A70U C71U, -0.321; as for G1A U2C C27U A43C C66U A70U, -0.179.
As for G1A U2C G6U A43C C46U A69G A70G, the figure is -0.126.
Regarding G1A U2C A43C C66U A70G, the “yeast fitness (ln)” value is -0.161.
Take G1A U2C A43C C66U A70U: the “yeast fitness (ln)” value is -0.169.
